These results are taken from publication PMC4423195 (Cell Death and Differentiation, 2015).

Entries after “also recorded” stand apart in the source; their conditions may differ. Where only a bound is given, the exact number is not on record here.

In one series the test system is focal Vinculin. Briefly: Focal Vinculin immunostaining in DIV21 primary hippocampal neurons. The conditions noted are these: Aβ42O 1 μM, 2 h, n=5 replicates. The format is cell-based.
The test system of another series is Cofilin (mitochondrial). Briefly: Translocation of Cofilin to mitochondria in HT22 cells. The format is cell-based, mouse (HT22 mouse cell line). Conditions: Aβ42O 1 μM; 0, 2, 4 h; n=4 replicates. Summed up: (§1)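 HT22 cells exposed to Aβ42 oligomers (1 μM) for 0, 2 or 4 h. Intact mitochondria separated from cytosol with a commercial isolation kit. Protein measured by BCA. Equal amounts run on SDS-PAGE, blotted to nitrocellulose, probed and detected by peroxidase secondary/ECL. Bands quantified densitometrically; n=4 replicates, t-test.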

Another series concerns β1-integrin. The format is cell-based, mouse (HT22 mouse cell line). Conditions: Aβ42O 1 μM, 2 h; direct immunoblotting (total).
In series [1] the test system is Cofilin (phospho-Cofilin). Kind of series: Immunoblot of phospho-Cofilin in primary cortical neurons. The format is cell-based, mouse. Conditions: Aβ42O 1 μM, 2 h, n=4 replicates. On the technique in general: In western blotting, separated proteins are transferred to a membrane and probed.
For series [2], the system named is HT22 cells. Kind of series: H2DCF general ROS imaging. The format is cell-based, mouse. Conditions: Aβ42O 1 μM, 2 h, n=6. The essentials:
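HT22 cells pretreated 45 min (methods; legend gives 1 h) with or without HUTS-4 (1:250), MAB1965 (1:250) or Nox inhibitor III (40 nM), then Aβ42 oligomers (1 μM, 2 h). After PBS wash, loaded with H2DCF at 50 nM final in HBSS for 15 min at 37°C. Live-cell fluorescence imaging at 37°C under identical acquisition settings.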

A further series has as its system SSH1/Cofilin complex. Kind of series: SSH1/Cofilin complex, co-immunoprecipitation in HT22 cells. It is filed as cell-based, mouse (HT22 mouse cell line). Conditions: Aβ42O 1 μM, 2 h; n=3 replicates.
The test system of the next series is PSD95. Kind of series: PSD95 staining in DIV21 hippocampal neurons. The format is cell-based, mouse. The conditions noted are these: Aβ42O 1 μM, 2 h, n=4–6 replicates. The essentials:
(§2)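 Hippocampal neurons from P0 WT or Cofilin+/− pups grown on poly-D-lysine to DIV21, then given Aβ42 oligomers (1 μM, 2 h). Fixed in 4% paraformaldehyde 15 min at RT, serum-blocked, primary antibody (Drebrin or PSD95) overnight at 4°C, secondary 45 min at RT; F-actin stained by rhodamine-phalloidin. Mean intensity measured in spine-containing neurites; n=4–6, ANOVA with Tukey test.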

In series [3] the test system is Talin. Briefly: FC-enriched fractionation of HT22 cells, Talin. The format is cell-based, mouse (HT22 mouse cell line). The conditions noted are these: Aβ42O (1 μM in text; 0, 0.25, 2 μM for 0, 2, 4 h in Figure S3 legend). The essentials: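 HT22 cells exposed to Aβ42 oligomers. Cytosolic proteins released with saponin buffer (0.1% saponin, 25 mM HEPES, 75 mM potassium acetate) for 10 min on ice. Remaining membrane/cytoskeletal proteins extracted in 2× SDS sample buffer with sonication to give the focal-contact-enriched fraction. Talin detected by immunoblot with ECL.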

A further series deals with activated β1-integrin. Briefly: FITC-HUTS-4 staining of activated β1-integrin in primary hippocampal neurons. The format is cell-based. The conditions noted are these: DIV14 fixed and permeabilized neurons; Aβ42O 1 μM, 2 h; n=4 replicates.
In series [4] the test system is transferrin receptor (TfR). Kind of series: Cell surface biotinylation, surface TfR in HT22 cells. The format is cell-based, mouse (HT22 mouse cell line). Conditions: Aβ42O 1 μM, 2 h or FN coating; surface/total; n⩾3 replicates.
The test system of another series is F-actin. Kind of series: F-actin staining in DIV21 hippocampal neurons. The conditions noted are these: Aβ42O 1 μM, 2 h, n=4–6 replicates. The format is cell-based, mouse. The essentials:
as §2

Series [5] concerns Talin. Kind of series: FC-enriched fractionation of primary cortical neurons, Talin. The format is cell-based, mouse. The conditions noted are these: Aβ42O 1 μM, 2 h, n=3 replicates. The essentials: (§3)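 DIV14 cortical neurons from P0 WT or Cofilin+/− pups given Aβ42 oligomers (1 μM, 2 h). Cytosol extracted with saponin buffer (0.1% saponin, 25 mM HEPES, 75 mM potassium acetate) 10 min on ice; residue taken up in 2× SDS sample buffer with sonication (focal-contact fraction). Talin/Vinculin immunoblotted and normalized to vehicle controls set at 100%; n=3, t-test.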

The next series deals with PrP^c. The format is cell-based, mouse (HT22 mouse cell line).
The next series has as its system Vinculin. Briefly: FC-enriched fractionation of primary cortical neurons, Vinculin. It is filed as cell-based, mouse. The conditions noted are these: Aβ42O 1 μM, 2 h, n=3 replicates. Summed up: as §3
The target of series [6] is β1-integrin-Fc (extracellular domain fused with human IgG-Fc) (Homo sapiens, UniProt P05556). Briefly: ELISA binding of biotin-Aβ42 to purified β1-integrin-Fc. The conditions noted are these: n=4 replicates. A general note: ELISA stands for enzyme-linked immunosorbent assay.
Series [7] concerns Cofilin (phospho-Cofilin). Briefly: Cytosolic phospho-Cofilin in HT22 cells. The format is cell-based, mouse (HT22 mouse cell line). The conditions noted are these: Aβ42O 1 μM; 0, 2, 4 h. Summed up: as §1
Series [8] is described as follows: SDS-PAGE/immunoblotting of Aβ42 oligomer preparations. Conditions: immunoblotting of Aβ42O preparation. It is filed as physicochemical.
The test system of a further series is 14-3-3/SSH1 complex. Kind of series: 14-3-3/SSH1 complex, co-immunoprecipitation in HT22 cells. It is filed as cell-based, mouse (HT22 mouse cell line). Conditions: Aβ42O 1 μM, 2 h.
Series [9] has as its system HT22 cells. Kind of series: Annexin V/PI apoptosis assay, HT22 cells. The format is cell-based, mouse. Conditions: Aβ42O 1 μM, 24 h / 18 h, 1% FBS; n=4 replicates. The essentials: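 HT22 cells transfected for 48 h with Lipofectamine 2000 with control or SSH1 siRNA (100 nM final), then exposed to Aβ42 oligomers (1 μM, 18 h) in 1% FBS medium. Cells stained on coverslips with FITC-Annexin V and propidium iodide for 20 min at 25°C in the dark, PBS-washed and imaged by fluorescence confocal microscopy. Annexin V marks early apoptosis, PI late apoptosis.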

The test system of series [10] is HT22 cells. Briefly: Mitosox-Red mitochondrial superoxide imaging. It is filed as cell-based, mouse. The conditions noted are these: Aβ42O 1 μM, 2 h, n=6. Summed up: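 Following 45 min (methods; 1 h per legend) pretreatment ± HUTS-4 (1:250), MAB1965 (1:250) or Nox inhibitor III (40 nM), HT22 cells received Aβ42 oligomers (1 μM, 2 h). Washed, given Mitosox-Red at 5 μM final in PBS for 15 min at 37°C, washed again, fixed and imaged by confocal microscopy with identical settings.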

The next series relates to Drebrin. Briefly: Drebrin staining in DIV21 hippocampal neurons. It is filed as cell-based, mouse. The conditions noted are these: Aβ42O 1 μM, 2 h, n=4–6 replicates. Summed up:
as §2

Series [11] concerns HT22 cells. Briefly: JC-1 mitochondrial membrane potential imaging. It is filed as cell-based, mouse. Conditions: Aβ42O 1 μM, 2 h; HUTS-4 1 : 250, MAB1965 1 : 250, Nox inhibitor 40 nM; n=6. The essentials:
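HT22 cells pre-exposed 45 min (methods; legend says 1 h) to HUTS-4 (1:250), MAB1965 (1:250), Nox inhibitor III (40 nM) or none, then Aβ42 oligomers (1 μM, 2 h). Washed, incubated with JC-1 (0.5 μM final, PBS) 15 min at 37°C. Live-cell imaging at 37°C; membrane potential expressed as green/red ratio.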

Series [12] has as its system HT22 cells. Kind of series: FITC-Aβ42O binding/uptake in HT22 cells. It is filed as cell-based, mouse. Conditions: FITC-Aβ42O 0.1 μM, 2 h; MAB1965 1 : 500, MnCl2 0.5 mM or MgCl2 5 mM; n=4 replicates.
For series [13], the system named is DIV21 primary hippocampal neurons. Briefly: FITC-Aβ42O binding to DIV21 primary hippocampal neurons. It is filed as cell-based. The conditions noted are these: 100 nM FITC-Aβ42O, 1 h, 37 °C.
[14] abbreviates: DIV14 Cofilin^+/− cortical neurons.
Where [15] appears, read: HUTS-4 1 : 250, MAB1965 1 : 250, Nox inhibitor 40 nM.

β1-integrin-Fc (extracellular domain fused with human IgG-Fc), sequence (P05556 21-728): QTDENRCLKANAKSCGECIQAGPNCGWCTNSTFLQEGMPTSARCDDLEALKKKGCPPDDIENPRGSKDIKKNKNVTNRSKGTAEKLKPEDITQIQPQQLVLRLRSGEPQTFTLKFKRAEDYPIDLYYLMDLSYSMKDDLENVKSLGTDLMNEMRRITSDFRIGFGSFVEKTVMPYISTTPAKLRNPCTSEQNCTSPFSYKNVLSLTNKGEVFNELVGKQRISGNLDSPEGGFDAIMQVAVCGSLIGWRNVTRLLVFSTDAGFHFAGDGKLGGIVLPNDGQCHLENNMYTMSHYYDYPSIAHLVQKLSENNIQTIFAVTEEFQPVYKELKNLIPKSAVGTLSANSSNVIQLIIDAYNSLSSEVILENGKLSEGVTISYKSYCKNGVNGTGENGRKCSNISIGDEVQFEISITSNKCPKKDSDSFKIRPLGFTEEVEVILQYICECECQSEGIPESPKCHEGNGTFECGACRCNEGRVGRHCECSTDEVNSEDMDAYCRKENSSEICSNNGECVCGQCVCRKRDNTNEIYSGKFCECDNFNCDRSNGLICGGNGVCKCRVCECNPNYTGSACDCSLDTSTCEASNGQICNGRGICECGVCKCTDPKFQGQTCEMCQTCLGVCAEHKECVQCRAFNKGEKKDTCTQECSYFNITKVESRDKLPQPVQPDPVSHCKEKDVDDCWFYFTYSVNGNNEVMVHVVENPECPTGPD

“amyloid-β protein 1–42 oligomers [Aβ42O]”: in the series on focal Vinculin, the “focal Vinculin immunoreactivity in spine-containing dendrites” value is recorded as “significantly reduced focal Vinculin immunoreactivity”. For the same molecule, the “translocation of Cofilin to mitochondria” value in the series with Cofilin (mitochondrial) is “rapidly increased the translocation of Cofilin to mitochondria”. Besides, the “effect on total β1-integrin” value in the series with β1-integrin is “without altering total β1-integrin”. The Cofilin dephosphorylation/activation result in [1] (WT primary cortical neurons) was “significantly induced Cofilin dephosphorylation/activation”. Moreover, the “Cofilin dephosphorylation in β1-integrin cKO neurons” value in series [1] (β1-integrin cKO neurons (Lenti-Cre-mRFP)) is “absent in β1-integrin cKO neurons”. The “ROS levels (H2DCF)” value in the series with HT22 cells [2] is given as “increased ROS levels”. In addition, in the series with SSH1/Cofilin complex, the SSH1/Cofilin complexes result is “significantly increased SSH1/Cofilin complexes”. The “effect on PSD95, WT neurons” value with PSD95 (spine-containing neurites) was “significantly depleted F-actin, Drebrin, and PSD95”. For the same molecule, the “effect on PSD95, Cofilin^+/− neurons” value in the series on PSD95 (Cofilin^+/−) is reported as “no significant effects”. The “effect on FC-enriched Talin, HT22 cells” value in the series on Talin [3] was “saliently reduced FC-enriched but not cytosolic (cyto) Vinculin and Talin”. The “reduction of FITC-HUTS-4-positive activated β1-integrin” value in the series on activated β1-integrin is given as over 50%. Also, the “effect on surface TfR” value in series [4] is given as “no significant effect on surface TfR”. Further, the “effect on F-actin, WT neurons” value in the series with F-actin (spine-containing neurites) was “significantly depleted F-actin, Drebrin, and PSD95”. In addition, the “effect on F-actin, Cofilin^+/− neurons” value in the series on F-actin (Cofilin^+/−) is “no significant effects”. Besides, the “effect on FC Talin, Cofilin^+/− neurons” value in the series with Talin [5] (setting [14]) was “did not significantly deplete Vinculin and Talin”. Further, the “effect on FC-enriched/focal Talin, WT primary neurons” value in the series on Talin [5] (DIV14 cortical neurons) was “saliently reduced FC-enriched but not cytosolic (cyto) Vinculin and Talin; also recorded: depleted focal Vinculin and Talin”. For the same molecule, the “effect on surface PrP^c” value in the series with PrP^c is recorded as “unaffected”. Besides, the “effect on FC Vinculin, Cofilin^+/− neurons” value with Vinculin (setting [14]) was “did not significantly deplete Vinculin and Talin”. For the same molecule, in the series on Vinculin (DIV14 cortical neurons), the “effect on FC-enriched/focal Vinculin, WT primary neurons” value is “saliently reduced FC-enriched but not cytosolic (cyto) Vinculin and Talin; also recorded: depleted focal Vinculin and Talin”. Moreover, the “binding to β1-integrin-Fc with MnCl2” value in series [6] (MnCl2 0.5 mM) was “essentially eliminated Aβ42O binding; also recorded: failed to support Aβ42O binding to β1-integrin-Fc”. Also, in series [6] (no cation / absence of Mg^2+), the “binding to β1-integrin-Fc in the absence of cation” value is recorded as “did not bind to β1-integrin-Fc; also recorded: minimal binding”. The “phospho-Cofilin in the cytosol” value in series [7] is recorded as “decreasing phospho-Cofilin in the cytosol”. For the same molecule, in [8], the “oligomeric state on SDS-PAGE” value is “contained SDS-resistant dimers, trimers, and tetramers”. In the series with 14-3-3/SSH1 complex, the 14-3-3/SSH1 complexes entry is “reduced 14-3-3/SSH1 complexes”. The “induction of early (Annexin V) and late (PI) apoptosis” value in the series on HT22 cells [9] is “significant induction of early (Annexin V) and late (PI) apoptosis”. Moreover, in the series with HT22 cells [10], the “mitochondrial superoxide (Mitosox-Red)” value is “increased mitochondrial superoxide (Mitosox-Red)”. Also, the “effect on Drebrin, WT neurons” value in the series with Drebrin (spine-containing neurites) is “significantly depleted F-actin, Drebrin, and PSD95”. The “effect on Drebrin, Cofilin^+/− neurons” value in the series with Drebrin (Cofilin^+/−) was “no significant effects”.

`Cc1c(C)c2c(c(C)c1O)CCC(C)(C(=O)O)O2` (stereo not shown) [Trolox]: the “restoration of 14-3-3/SSH1 complexes reduced by Aβ42O” value in the series on 14-3-3/SSH1 complex (prior treatment 30 min, MAB1965 1:250 or Trolox 200 µM) is “largely restored”.

Turning to `c1ccc(Cn2nnc3c(Sc4nc5ccccc5o4)ncnc32)cc1` [NOX inhibitor], in the series with HT22 cells [2] (setting [15]), the “prevention of Aβ42O-induced change in H2DCF” value is “significantly prevented such changes”. Also, in the series with HT22 cells [11], the “extent of restoration of JC-1 membrane potential” value was “not fully restored”. In addition, the “prevention of Aβ42O-induced change in Mitosox-Red” value in the series on HT22 cells [10] (setting [15]) is reported as “significantly prevented such changes”.

With `[Cl][Mn][Cl]` [MnCl2], the “effect on FITC-Aβ42O binding to HT22 cells” value in the series with HT22 cells [12] is recorded as “significantly reduced”.

Consider fibronectin [FN], for which the “effect on surface TfR” value in [4] was “modestly, but significantly, increased surface/total transferrin receptor (TfR)”. In the series with PrP^c, the “effect on surface PrP^c” value is “unaffected”.

With “Aβ42 monomers: freshly solubilized monomer; tested as biotin-Aβ42M”, the “binding to β1-integrin-Fc, monomers and fibrils” value in series [6] (5 mM MgCl2, biotin-Aβ42M or biotin-Aβ42F) was “bound poorly to β1-integrin-Fc”.

For “FITC-Aβ42O: FITC-Aβ1-42 (American Peptide), oligomer preparation”, the “FITC-Aβ42O binding to neurons (localisation)” value in series [13] was “associated with dendrites and dendritic spines”.
